From ChEMBL document CHEMBL1156252, “Sigma-1 ligands: Tic-hydantoin as a key pharmacophore” (Eur J Med Chem, 2010)

target: not listed separately; assay: Displacement of [3H]DTG […] from sigma 2 receptor in rat cerebral cortex after 120 mins; type: tissue-based
How it was run: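 Rat cerebral cortex membranes incubated with […] (5 nM) plus (+)-pentazocine (300 nM) to mask σ1 sites, with a concentration range of test compound, 2 h at 22 °C in 5 mM Tris/HCl pH 7.4. […] Bound ligand was collected by GF/B filtration, washed with ice-cold saline and counted by liquid scintillation.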

Structure (SMILES) | IC50
CN(CCCN1C(=O)[C@@H]2Cc3ccccc3CN2C1=O)Cc1ccccc1 | > 500 nM

target: Sigma-1 receptor (Homo sapiens, Jurkat); assay: Displacement of [3H](+)-pentazocine from sigma 1 receptor in human Jurkat cells by scintillation counting

Structure (SMILES) | IC50
CN(CCCn1c(=O)[nH]c2ccc(I)cc2c1=O)Cc1ccccc1 | 103 nM
CN(CCCn1c(=O)[nH]c2ccc(Cl)cc2c1=O)Cc1ccccc1 | > 200 nM
CN(CCCN1C(=O)[C@H]2Cc3ccccc3C[C@H]2C1=O)Cc1ccccc1 | 57 nM
CN(CCCN1C(=O)c2cccnc2C1=O)Cc1ccccc1 | > 200 nM
CN(CCCn1c(=O)[nH]c2ccccc2c1=O)Cc1ccccc1 | 116 nM
CN(CCCN1C(=O)[C@H](Cc2ccccc2)N(C)C1=O)Cc1ccccc1 | > 200 nM
CN(CCCN1C(=O)C2Cc3ccccc3CN2C1=S)Cc1ccccc1 (centres undefined) | 4.5 nM
CN(CCCN1C(=O)c2ccncc2C1=O)Cc1ccccc1 | > 200 nM
